Published values collected from several papers.
Each line is one published result; the experiments were not run side by side.
Target: Serine/threonine-protein kinase 10 (STK10, Homo sapiens, UniProt O94804)

C[C@@H]1CN(c2cc(-c3nn(C)c4ccc(OC5(C)CC5)cc34)ncn2)C[C@H](C)O1 — remaining binding (cell-free assay; competition with immobilised ligand; 1 µM): 91%
CC1CCCN1c1nccc(-c2cnn3ncccc23)n1 (centres unmarked) — remaining binding (binding; 1 µM): 96%
CS(=O)(=O)NCC[C@H](NC(=O)c1cncc2c1cnn2-c1ccc(F)cc1)c1ccnc(S(C)(=O)=O)c1 — remaining binding (cell-free assay; competition with immobilised ligand; 1 µM): 100%
N[C@@H]1CCN(c2nccc(-c3cnn4ncccc34)n2)C1 — remaining binding (binding; 1 µM): 100%
O=C(NCCCN1CCOCC1)c1ccc(Nc2nccc(-c3cc4ccccc4s3)n2)cc1 — remaining binding (binding; competition with immobilised ligand; 1 µM): 94%
CN(C)C(=O)Cn1cc(-c2nc([C@@](C)(c3ccc(-c4cnc(N)nc4)cc3)C3CC3)no2)cn1 — remaining binding (cell-free assay; competition with immobilised ligand; 1 µM): 89%
COc1cnc(Nc2cccc(S(N)(=O)=O)c2)nc1N1CCN(c2ccccc2)CC1 — remaining binding (binding; competition with immobilised ligand; 1 µM): 100%
F[C@@H]1CCN(c2nccc(-c3cnn4ncccc34)n2)C1 — remaining binding (binding; 1 µM): 90%
FC(F)(F)Oc1cccc(-c2cnc3ccc(-c4ccncc4)nn23)c1 — remaining binding (binding; competition with immobilised ligand; 5 µM): 0.3%
O=C(NCCCN1CCOCC1)c1ccc(Nc2ncc(Cl)c(-c3ccc(Cl)s3)n2)cc1 — remaining binding (binding; competition with immobilised ligand; 1 µM): 57%
CNC(=O)[C@@H]1CC[C@@H](n2c(-c3ccc4cnccc4c3)nc3ccc(C(=O)NCc4cccc(C(N)=O)c4)cc32)C1 — remaining binding (binding; competition with immobilised ligand; 1 µM): 83%
C[C@H]1CCN(c2nccc(-c3cnn4ncccc34)n2)C1 — remaining binding (binding; 1 µM): 100%
Cc1c(NC(=O)c2cc(C(N)=O)nc3cc(F)ccc23)c(C(F)(F)F)nn1Cc1ccc(C(C)(C)C)cc1 — remaining binding (cell-free assay; competition with immobilised ligand; 1 µM): 88%
CN(CCCC(F)(F)F)c1nccc(-c2cnn3ncccc23)n1 — remaining binding (binding; 1 µM): 100%
O=C(NCC1CCOCC1)c1n[nH]cc1NC(=O)c1c(F)cccc1F — remaining binding (binding; competition with immobilised ligand; 1 µM): 100%
CC(C)CC(=O)N1CCc2nc(-c3ccc(Br)cc3)nc(N(C)Cc3ccccc3)c2C1 — remaining binding (cell-free assay; competition with immobilised ligand; 0.1 µM): 100%
CN(C)c1nccc(-c2cnc3ncccn23)n1 — remaining binding (binding; 1 µM): 100%
CCN1CCN(Cc2ccc(C(=O)Nc3ccc(C)c(Oc4ccc5c(c4)CC(=O)N5)c3)cc2C(F)(F)F)CC1 — remaining binding (binding; competition with immobilised ligand; 1 µM): 3.2%
Cc1cnc(Nc2ccc(C(=O)N3CCC(N4CCCC4)CC3)cc2)nc1-c1cc2ccccc2s1 — remaining binding (binding; competition with immobilised ligand; 1 µM): 14%
O=C(O)[C@@H]1[C@@H](Cn2nnc3ccccc3c2=O)CC[C@H]1C(=O)c1ccc(OCCC2CCOCC2)cc1 — remaining binding (cell-free assay; competition with immobilised ligand; 1 µM): 84%
